Measurements published in ChEMBL document CHEMBL1157932, “Prenylated pterocarpans as bacterial neuraminidase inhibitors” (Bioorg Med Chem, 2010).
Active and inactive are the calls of the source. The rule behind the calls is not given here.

Key:
[1] = biological target: T1, Sialidase (Clostridium perfringens) (UniProt P10481); assay: Reversible inhibition of Clostridium perfringens neuraminidase at 0.1 times IC50 pre-incubated for 15 mins by spectrofluorimetry
T1 sequence (whole entry): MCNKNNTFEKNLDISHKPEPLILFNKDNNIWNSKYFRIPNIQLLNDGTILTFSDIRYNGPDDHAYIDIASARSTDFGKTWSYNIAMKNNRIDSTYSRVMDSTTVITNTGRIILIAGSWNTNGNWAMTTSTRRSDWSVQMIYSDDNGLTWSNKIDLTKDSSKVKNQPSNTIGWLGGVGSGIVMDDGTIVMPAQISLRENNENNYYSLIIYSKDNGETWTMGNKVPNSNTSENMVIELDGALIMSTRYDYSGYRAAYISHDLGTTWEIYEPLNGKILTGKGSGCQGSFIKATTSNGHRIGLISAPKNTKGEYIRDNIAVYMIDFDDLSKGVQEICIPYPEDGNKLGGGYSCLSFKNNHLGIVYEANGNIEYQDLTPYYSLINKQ
In short: (§1)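 Reversibility by jump dilution: enzyme pre-incubated 15 min with compound at 100-fold assay enzyme level (0.125 U/mL), then diluted 1/100 into acetate buffer with substrate. Progress curves of fluorescence over 30 min compared with enzyme pre-incubated and diluted without compound.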

Sialidase [2] = biological target: T2, Sialidase (Clostridium perfringens, UniProt P10481); assay: Noncompetitive inhibition of Clostridium perfringens neuraminidase
T2 sequence (P10481 whole entry): T1 sequence (whole entry)
In short: (§2)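 Kinetics run in acetate-buffer 4-MU-NANA fluorometric assay without stop solution, product read immediately at ex 360/em 440 nm across substrate and inhibitor concentrations. Mode assigned from Lineweaver–Burk and Dixon plots; Ki from x-axis intersection of lines.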

[3] = biological target: T1, Sialidase (Clostridium perfringens); assay: Inhibition of Clostridium perfringens neuraminidase at 10 times IC50 by spectrofluorimetry; in short: as §1
[4] = biological target: T1, Sialidase (Clostridium perfringens); assay: Inhibition of Clostridium perfringens neuraminidase at 0.1 times IC50 by spectrofluorimetry; in short: as §1
Sialidase [5] = biological target: Sialidase (Vibrio cholerae serotype O1 (strain ATCC 39315 / El Tor Inaba N16961), UniProt P0C6E9); assay: (§3) Inhibition of Vibrio cholerae neuraminidase assessed as inhibition of 4-MU-NANA hydrolysis after 30 mins by spectrofluorimetry
Sequence of Sialidase (Vibrio cholerae serotype O1 (strain ATCC 39315 / El Tor Inaba N16961), UniProt P0C6E9) (P0C6E9 whole entry, one chain of several): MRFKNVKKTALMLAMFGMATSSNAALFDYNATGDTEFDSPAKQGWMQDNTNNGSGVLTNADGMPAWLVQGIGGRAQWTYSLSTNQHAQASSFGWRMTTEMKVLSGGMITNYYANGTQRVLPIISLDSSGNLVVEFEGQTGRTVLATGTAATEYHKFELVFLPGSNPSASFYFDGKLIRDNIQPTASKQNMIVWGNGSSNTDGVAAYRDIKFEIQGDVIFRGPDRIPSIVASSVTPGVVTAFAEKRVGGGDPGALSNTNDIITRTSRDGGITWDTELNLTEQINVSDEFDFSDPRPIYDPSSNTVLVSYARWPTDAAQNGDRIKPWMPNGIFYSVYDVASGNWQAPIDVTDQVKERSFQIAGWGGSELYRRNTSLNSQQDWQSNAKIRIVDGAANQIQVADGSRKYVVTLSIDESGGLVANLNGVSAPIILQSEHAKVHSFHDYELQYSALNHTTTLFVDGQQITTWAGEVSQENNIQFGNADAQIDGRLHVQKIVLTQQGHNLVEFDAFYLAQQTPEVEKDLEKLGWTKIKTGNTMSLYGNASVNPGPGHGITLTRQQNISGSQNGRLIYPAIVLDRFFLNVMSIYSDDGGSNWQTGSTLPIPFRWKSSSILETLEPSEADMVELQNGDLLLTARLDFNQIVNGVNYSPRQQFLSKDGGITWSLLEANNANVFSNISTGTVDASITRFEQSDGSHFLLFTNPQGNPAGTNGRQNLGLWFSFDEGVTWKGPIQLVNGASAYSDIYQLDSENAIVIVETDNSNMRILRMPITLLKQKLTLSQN
In short: (§4)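 V. cholerae enzyme (8.3 U) with compound in 50 mM MES, 6 mM CaCl2, pH 5.6, pre-incubated 30 min at 37 °C with shaking. 4-MU-NANA added at 25 µM final, 30 min at 37 °C, then quenched with 0.25 M glycine pH 10.0. Read at ex 360/em 440 nm, blank-corrected, expressed as % of no-inhibitor control, at least triplicate.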

Sialidase [6] = biological target: T2, Sialidase; assay: (§5) Inhibition of Clostridium perfringens neuraminidase assessed as inhibition of 4-MU-NANA hydrolysis after 10 mins by spectrofluorimetry
In short: (§6)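 Enzyme at 0.05 U/mL in 0.04 M sodium acetate pH 5.0 with compound (DMSO stock diluted in buffer) and 4-MU-NANA (1 mM stock); 10 min at 37 °C. Stopped with 0.1 M glycine–NaOH pH 10.4; 4-methylumbelliferone read at ex 360/em 440 nm. IC50 from regression, mean ± SD of three replicates.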

[7] = biological target: T1, Sialidase (Clostridium perfringens); assay: as §5; in short: as §6
[8] = biological target: T1, Sialidase (Clostridium perfringens); assay: Noncompetitive inhibition of Clostridium perfringens neuraminidase by Dixon plot analysis
In short: (§7)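 Dixon plots of 1/v against [I] at each substrate concentration, rates from unquenched fluorometric 4-MU-NANA hydrolysis (ex 360/em 440 nm); Ki read from the x-axis value where lines intersect.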

[9] = biological target: T1, Sialidase (Clostridium perfringens); assay: Reversible inhibition of Clostridium perfringens neuraminidase at 10 times IC50 pre-incubated for 15 mins by spectrofluorimetry; in short: as §1
[10] = biological target: T1, Sialidase (Clostridium perfringens); assay: Noncompetitive inhibition of Clostridium perfringens neuraminidase by Lineweaver-Burke plot analysis
[11] = biological target: Sialidase (Vibrio cholerae serotype O1 (strain ATCC 39315 / El Tor Inaba N16961)) (UniProt P0C6E9); assay: as §3; in short: as §4
Sequence of Sialidase (Vibrio cholerae serotype O1 (strain ATCC 39315 / El Tor Inaba N16961)) (P0C6E9 whole entry, one chain of several): as above

Sialidase [12] = biological target: T2, Sialidase; assay: Competitive inhibition of Clostridium perfringens neuraminidase; in short: as §2
[13] = biological target: Sialidase (Vibrio cholerae serotype O1 (strain ATCC 39315 / El Tor Inaba N16961)) (UniProt P0C6E9); assay: Inhibition of Vibrio cholerae neuraminidase assessed as inhibition of 4-MU-NANA hydrolysis at 30 ug/mL after 10 mins by spectrofluorimetry
[14] = biological target: T1, Sialidase (Clostridium perfringens); conditions: 20 ug/mL
Vibrio cholerae [15] = assay: Antibacterial activity against Vibrio cholerae 16961 at 3 to 10 ug/ml after 24 hrs; assay type: functional, organism-based
Vibrio cholerae [16] = assay: Antibacterial activity against Vibrio cholerae 16961 infected in human HeLa cells assessed as inhibition of bacterial adherence to host cell at 3 to 10 ug/ml pre-incubated for 1 hr before infection measured after 30 mins of infection by Giemsa staining; assay type: functional, organism-based
[17] = biological target: T1, Sialidase (Clostridium perfringens); assay: Competitive inhibition of Clostridium perfringens neuraminidase by Dixon plot analysis; in short: as §7
[18] = biological target: T1, Sialidase (Clostridium perfringens); assay: Competitive inhibition of Clostridium perfringens neuraminidase by Lineweaver-Burke plot analysis

Compound | inhibition [1] | Ki (Sialidase [2]) | inhibition [3] | inhibition [4] | IC50 (Sialidase [5]) | IC50 (Sialidase [6]) | Activity [7] | inhibition [8] | inhibition [9] | inhibition [10] | Activity [11] | Ki (Sialidase [12]) | inhibition [13] | inhibition [14] | Activity (Vibrio cholerae [15]) | Activity (Vibrio cholerae [16]) | inhibition [17] | inhibition [18]
CC(C)=CCc1c(O)ccc2c1O[C@H]1c3cc4c(cc3OC[C@@H]21)OC(C)(C)C(O)C4 (stereo partly drawn) [ERYTHRIBYSSIN L] | Active | 4.13 µM | 91% | 9% | 27.1 µM | 2.79 µM | Dose-dependent effect | Active | Active | Active |  |  |  |  |  |  |  | 
CC1(C)C=Cc2c(ccc3c2O[C@H]2c4ccc(O)cc4OC[C@@H]32)O1 [PHASEOLIN] |  |  |  |  | 31.4 µM | 33.6 µM |  |  |  |  | Dose-dependent effect | 4.84 µM |  |  |  |  |  | 
COc1ccc2c(c1CC=C(C)C)O[C@H]1c3cc(CC=C(C)C)c(O)cc3OC[C@@]21O [ERYSTAGALLIN A] | Active | 1.8 µM | 91% | 9% | 27.7 µM | 2.04 µM | Dose-dependent effect | Active | Active | Active | Dose-dependent effect |  |  |  |  |  |  | 
O=c1c(O)c(-c2ccc(O)c(O)c2)oc2cc(O)cc(O)c12 [QUERCETIN] |  |  |  |  |  | 25.3 µM | Dose-dependent effect |  |  |  |  |  | 29.3% | 48.9% |  |  |  | 
CC(C)=CCc1c(O)ccc2c3c(oc12)-c1cc(C=O)c(O)cc1OC3 [ERYTHRIBYSSIN O] | Active | 1.21 µM | 91% | 9% | 0.35 µM | 1.32 µM | Dose-dependent effect | Active | Active | Active | Dose-dependent effect |  |  |  |  |  |  | 
CC(C)=CCc1cc2c(cc1O)O[C@H]1c3ccc(O)cc3OC[C@@H]21 [SOPHORAPTEROCARPAN A] | Active | 1.78 µM | 91% | 9% | 11.6 µM | 2.01 µM | Dose-dependent effect | Active | Active | Active |  |  |  |  |  |  |  | 
Oc1ccc2c(c1)O[C@H]1c3ccc(O)cc3OC[C@@H]21 | Active | 3.83 µM | 91% | 9% | 29.5 µM | 6.39 µM | Dose-dependent effect | Active | Active | Active | Dose-dependent effect |  |  |  |  |  |  | 
CC1(C)Oc2ccc3c(c2CC1O)O[C@H]1c2ccc(O)cc2OC[C@@H]31 (stereo partly drawn) [ERYTHRIBYSSIN D] | Active |  | 91% | 9% | 46.2 µM | 77.1 µM | Dose-dependent effect |  | Active |  | Dose-dependent effect |  |  |  |  |  |  | 
CC1(C)C=Cc2cc3c(cc2O1)O[C@H]1c2ccc(O)cc2OC[C@@H]31 [ISONEORAUTENOL] | Active | 11 µM | 91% | 9% | 64.8 µM | 14.1 µM | Dose-dependent effect | Active | Active | Active | Dose-dependent effect |  |  |  |  |  |  | 
CC(C)=CCc1cc2c(cc1O)OC[C@@]1(O)c3ccc4c(c3O[C@@H]21)C=CC(C)(C)O4 [ERYSUBIN E] | Active | 0.24 µM | 91% | 9% | 19.5 µM | 1.3 µM | Dose-dependent effect | Active | Active | Active | Dose-dependent effect |  |  |  |  |  |  | 
CC1(C)C=Cc2cc3c(cc2O1)OC[C@H]1c2ccc(O)cc2O[C@@H]31 [NEORAUTENOL] | Active | 21.7 µM | 91% | 9% | 53.1 µM | 19.8 µM | Dose-dependent effect | Active | Active | Active | Dose-dependent effect |  |  |  |  |  |  | 
COc1ccc2c(c1CC=C(C)C)O[C@H]1c3ccc(O)cc3OC[C@@]21O [ERYTHRABYSSIN I] | Active | 0.31 µM | 91% | 9% | 22 µM | 2.28 µM | Dose-dependent effect | Active | Active | Active | Dose-dependent effect |  |  |  |  |  |  | 
CC(C)=CCc1cc2c(cc1O)OC[C@H]1c3ccc(O)cc3O[C@@H]21 [CALOPOCARPIN] | Active | 2.09 µM | 91% | 9% | 7.55 µM | 1.57 µM | Dose-dependent effect | Active | Active | Active |  |  |  |  | inactive | Active |  | 
CC(C)=CCc1cc2c(cc1O)OC[C@H]1c3ccc4c(c3O[C@@H]21)CC(O)C(C)(C)O4 (stereo partly drawn) [ERYSUBIN D] | Active |  | 91% | 9% | 26.4 µM | 26.4 µM | Dose-dependent effect |  | Active |  | Dose-dependent effect | 15.2 µM |  |  |  |  | Active | Active
CC1(C)Oc2ccc3c(c2CC1O)O[C@@H]1c2ccc(O)cc2OC[C@H]31 (stereo partly drawn) [ERYTHRIBYSSIN M] | Active |  | 91% | 9% | 77.7 µM | 205 µM | Dose-dependent effect |  | Active |  | Dose-dependent effect |  |  |  |  |  |  | 
COc1ccc2c3c(oc2c1CC=C(C)C)-c1ccc(O)cc1OC3 [ERYVARIN D] |  | 2.55 µM |  |  | 3.3 µM | 2.09 µM |  |  |  |  | Dose-dependent effect |  |  |  |  |  |  | 
